# Tests used:
# Format in all cases: toxicity, cell-based
# U2OS [1] = experiment: Incucyte cell viability with U2OS; details: human, 10 µM, compound concentration 10 uM; further: filed as whole numbers so only -1 and 0 and 1 occur
# HEK-293T = experiment: Incucyte cell viability with HEK293T; details: human, 10 µM, compound concentration 10 uM; further: filed as whole numbers so only -1 and 0 and 1 occur
# U2OS [2] = experiment: Multiplex assay against U2OS; details: human
# Outline: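 Tubulin, mitochondrial-mass and membrane-permeability phenotypes are per cents of healthy-nucleus cells. Cells were gated by CellPathfinder machine learning into Hoechst high-intensity objects or normal cells, normal cells into healthy, pyknosed or fragmented nuclei, and pyknosed cells into mitotic or apoptotic. Before that, live cells stained at seeding with Hoechst33342, BioTracker Green Microtubule Cytoskeleton Dye, MitoTracker Red and Annexin V Alexa Fluor 680 were imaged on a CQ1 microscope at 37°C and 5% CO2 after compound addition.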
# Fibroblast = experiment: Incucyte cell viability with human fibroblast; details: 10 µM, compound concentration 10 uM; further: filed as whole numbers so only -1 and 0 and 1 occur
# [3] = 6 h, replicate number 1, timepoint 6 hours
# [4] = 12 h, replicate number 1, timepoint 12 hours
# [5] = 18 h, replicate number 1, timepoint 18 hours
# [6] = 24 h, replicate number 1, timepoint 24 hours
# [7] = 12 h, 1 µM, compound concentration 1 uM, replicate 1
# [8] = 12 h, 1 µM, compound concentration 1 uM, replicate 2
# [9] = 12 h, 10 µM, compound concentration 10 uM, replicate 1
# [10] = 12 h, 10 µM, compound concentration 10 uM, replicate 2
# [11] = 24 h, 1 µM, compound concentration 1 uM, replicate 1
# [12] = 24 h, 1 µM, compound concentration 1 uM, replicate 2
# [13] = 24 h, 10 µM, compound concentration 10 uM, replicate 1
# [14] = 24 h, 10 µM, compound concentration 10 uM, replicate 2
# [15] = 48 h, 1 µM, compound concentration 1 uM, replicate 1
# [16] = 48 h, 1 µM, compound concentration 1 uM, replicate 2
# [17] = 48 h, 10 µM, compound concentration 10 uM, replicate 1
# [18] = 48 h, 10 µM, compound concentration 10 uM, replicate 2
smiles,measurement,setting,value
Oc1cccc(-c2nc(N3CCOCC3)c3oc4ncccc4c3n2)c1 [PI-103],Growth Rate,"U2OS [1]; 0 h, replicate number 1, timepoint 0 hours",0
same,Growth Rate,U2OS [1]; [3],1
same,Growth Rate,U2OS [1]; [4],1
same,Growth Rate,U2OS [1]; [5],0
same,Growth Rate,"U2OS [1]; 18 h, replicate number 2, timepoint 18 hours",1
same,Growth Rate,U2OS [1]; [6],0
same,Growth Rate,"U2OS [1]; 24 h, replicate number 2, timepoint 24 hours",1
same,Growth Rate,HEK-293T; [3],0
same,Growth Rate,HEK-293T; [4],0
same,Growth Rate,HEK-293T; [5],0
same,Growth Rate,HEK-293T; [6],0
same,Population Apoptotic (%),U2OS [2]; [7],73%
same,Population Fragmented Nuclei (%),U2OS [2]; [7],20%
same,Population Healthy Nuclei (%),U2OS [2]; [7],67%
same,Population Hoechst High Intensity Objects (%),U2OS [2]; [7],11%
same,Population Membrane Permeable-Phenotype (%),U2OS [2]; [7],8%
same,Population Mitochondria Different-Phenotype (%),U2OS [2]; [7],7%
same,Population Mitotic Cells (%),U2OS [2]; [7],26%
same,Population Normal (%),U2OS [2]; [7],88%
same,Population Pyknosed Nuclei (%),U2OS [2]; [7],12%
same,Population Tubulin-Different-Phenotype (%),U2OS [2]; [7],14%
same,Total Cell Count,U2OS [2]; [7],224
same,Population Apoptotic (%),U2OS [2]; [8],47%
same,Population Fragmented Nuclei (%),U2OS [2]; [8],10%
same,Population Healthy Nuclei (%),U2OS [2]; [8],63%
same,Population Hoechst High Intensity Objects (%),U2OS [2]; [8],5%
same,Population Membrane Permeable-Phenotype (%),U2OS [2]; [8],2%
same,Population Mitotic Cells (%),U2OS [2]; [8],52%
same,Population Normal (%),U2OS [2]; [8],94%
same,Population Pyknosed Nuclei (%),U2OS [2]; [8],26%
same,Population Tubulin-Different-Phenotype (%),U2OS [2]; [8],0%
same,Total Cell Count,U2OS [2]; [8],73
same,Population Apoptotic (%),U2OS [2]; [9],42%
same,Population Fragmented Nuclei (%),U2OS [2]; [9],20%
same,Population Healthy Nuclei (%),U2OS [2]; [9],47%
same,Population Hoechst High Intensity Objects (%),U2OS [2]; [9],6%
same,Population Membrane Permeable-Phenotype (%),U2OS [2]; [9],35%
same,Population Mitochondria Different-Phenotype (%),U2OS [2]; [9],63%
same,Population Mitotic Cells (%),U2OS [2]; [9],57%
same,Population Normal (%),U2OS [2]; [9],93%
same,Population Pyknosed Nuclei (%),U2OS [2]; [9],31%
same,Population Tubulin-Different-Phenotype (%),U2OS [2]; [9],80%
same,Total Cell Count,U2OS [2]; [9],168
same,Population Apoptotic (%),U2OS [2]; [10],36%
same,Population Fragmented Nuclei (%),U2OS [2]; [10],18%
same,Population Healthy Nuclei (%),U2OS [2]; [10],39%
same,Population Hoechst High Intensity Objects (%),U2OS [2]; [10],5%
same,Population Membrane Permeable-Phenotype (%),U2OS [2]; [10],33%
same,Population Mitochondria Different-Phenotype (%),U2OS [2]; [10],59%
same,Population Mitotic Cells (%),U2OS [2]; [10],63%
same,Population Normal (%),U2OS [2]; [10],94%
same,Population Pyknosed Nuclei (%),U2OS [2]; [10],41%
same,Population Tubulin-Different-Phenotype (%),U2OS [2]; [10],83%
same,Total Cell Count,U2OS [2]; [10],69
same,Population Apoptotic (%),U2OS [2]; [11],56%
same,Population Fragmented Nuclei (%),U2OS [2]; [11],21%
same,Population Healthy Nuclei (%),U2OS [2]; [11],61%
same,Population Hoechst High Intensity Objects (%),U2OS [2]; [11],8%
same,Population Membrane Permeable-Phenotype (%),U2OS [2]; [11],7%
same,Population Mitochondria Different-Phenotype (%),U2OS [2]; [11],4%
same,Population Mitotic Cells (%),U2OS [2]; [11],43%
same,Population Normal (%),U2OS [2]; [11],91%
same,Population Pyknosed Nuclei (%),U2OS [2]; [11],16%
same,Population Tubulin-Different-Phenotype (%),U2OS [2]; [11],11%
same,Total Cell Count,U2OS [2]; [11],224
same,Population Apoptotic (%),U2OS [2]; [12],75%
same,Population Fragmented Nuclei (%),U2OS [2]; [12],14%
same,Population Healthy Nuclei (%),U2OS [2]; [12],69%
same,Population Hoechst High Intensity Objects (%),U2OS [2]; [12],6%
same,Population Membrane Permeable-Phenotype (%),U2OS [2]; [12],3%
same,Population Mitochondria Different-Phenotype (%),U2OS [2]; [12],3%
same,Population Mitotic Cells (%),U2OS [2]; [12],25%
same,Population Normal (%),U2OS [2]; [12],93%
same,Population Tubulin-Different-Phenotype (%),U2OS [2]; [12],1%
same,Total Cell Count,U2OS [2]; [12],73
same,Population Apoptotic (%),U2OS [2]; [13],54%
same,Population Fragmented Nuclei (%),U2OS [2]; [13],25%
same,Population Healthy Nuclei (%),U2OS [2]; [13],40%
same,Population Hoechst High Intensity Objects (%),U2OS [2]; [13],10%
same,Population Membrane Permeable-Phenotype (%),U2OS [2]; [13],20%
same,Population Mitochondria Different-Phenotype (%),U2OS [2]; [13],62%
same,Population Mitotic Cells (%),U2OS [2]; [13],45%
same,Population Normal (%),U2OS [2]; [13],89%
same,Population Pyknosed Nuclei (%),U2OS [2]; [13],34%
same,Population Tubulin-Different-Phenotype (%),U2OS [2]; [13],74%
same,Total Cell Count,U2OS [2]; [13],196
same,Population Apoptotic (%),U2OS [2]; [14],50%
same,Population Fragmented Nuclei (%),U2OS [2]; [14],28%
same,Population Healthy Nuclei (%),U2OS [2]; [14],24%
same,Population Hoechst High Intensity Objects (%),U2OS [2]; [14],4%
same,Population Membrane Permeable-Phenotype (%),U2OS [2]; [14],44%
same,Population Mitochondria Different-Phenotype (%),U2OS [2]; [14],75%
same,Population Mitotic Cells (%),U2OS [2]; [14],49%
same,Population Normal (%),U2OS [2]; [14],95%
same,Population Pyknosed Nuclei (%),U2OS [2]; [14],47%
same,Population Tubulin-Different-Phenotype (%),U2OS [2]; [14],89%
same,Total Cell Count,U2OS [2]; [14],80
same,Population Apoptotic (%),U2OS [2]; [15],70%
same,Population Fragmented Nuclei (%),U2OS [2]; [15],18%
same,Population Healthy Nuclei (%),U2OS [2]; [15],64%
same,Population Hoechst High Intensity Objects (%),U2OS [2]; [15],7%
same,Population Membrane Permeable-Phenotype (%),U2OS [2]; [15],7%
same,Population Mitochondria Different-Phenotype (%),U2OS [2]; [15],6%
same,Population Mitotic Cells (%),U2OS [2]; [15],29%
same,Population Normal (%),U2OS [2]; [15],92%
same,Population Pyknosed Nuclei (%),U2OS [2]; [15],17%
same,Population Tubulin-Different-Phenotype (%),U2OS [2]; [15],16%
same,Total Cell Count,U2OS [2]; [15],222
same,Population Apoptotic (%),U2OS [2]; [16],63%
same,Population Fragmented Nuclei (%),U2OS [2]; [16],10%
same,Population Healthy Nuclei (%),U2OS [2]; [16],75%
same,Population Hoechst High Intensity Objects (%),U2OS [2]; [16],4%
same,Population Membrane Permeable-Phenotype (%),U2OS [2]; [16],8%
same,Population Mitochondria Different-Phenotype (%),U2OS [2]; [16],4%
same,Population Mitotic Cells (%),U2OS [2]; [16],36%
same,Population Normal (%),U2OS [2]; [16],95%
same,Population Pyknosed Nuclei (%),U2OS [2]; [16],13%
same,Population Tubulin-Different-Phenotype (%),U2OS [2]; [16],8%
same,Total Cell Count,U2OS [2]; [16],72
same,Population Apoptotic (%),U2OS [2]; [17],70%
same,Population Fragmented Nuclei (%),U2OS [2]; [17],35%
same,Population Healthy Nuclei (%),U2OS [2]; [17],26%
same,Population Hoechst High Intensity Objects (%),U2OS [2]; [17],15%
same,Population Membrane Permeable-Phenotype (%),U2OS [2]; [17],37%
same,Population Mitochondria Different-Phenotype (%),U2OS [2]; [17],48%
same,Population Mitotic Cells (%),U2OS [2]; [17],29%
same,Population Normal (%),U2OS [2]; [17],84%
same,Population Pyknosed Nuclei (%),U2OS [2]; [17],38%
same,Population Tubulin-Different-Phenotype (%),U2OS [2]; [17],56%
same,Total Cell Count,U2OS [2]; [17],215
same,Population Apoptotic (%),U2OS [2]; [18],68%
same,Population Fragmented Nuclei (%),U2OS [2]; [18],26%
same,Population Hoechst High Intensity Objects (%),U2OS [2]; [18],12%
same,Population Membrane Permeable-Phenotype (%),U2OS [2]; [18],85%
same,Population Mitochondria Different-Phenotype (%),U2OS [2]; [18],77%
same,Population Mitotic Cells (%),U2OS [2]; [18],31%
same,Population Normal (%),U2OS [2]; [18],87%
same,Population Pyknosed Nuclei (%),U2OS [2]; [18],47%
same,Population Tubulin-Different-Phenotype (%),U2OS [2]; [18],88%
same,Total Cell Count,U2OS [2]; [18],86
same,Growth Rate,"Fibroblast; 0 h, replicate number 2, timepoint 0 hours",0
same,Growth Rate,Fibroblast; [3],0
same,Growth Rate,Fibroblast; [4],0
same,Growth Rate,Fibroblast; [5],0
same,Growth Rate,Fibroblast; [6],0

# Reference: ChEMBL document CHEMBL4689842, “EUbOPEN Chemogenomics Library wave 1” (2021)
